tested on: not listed separately; test: Concentration for 95% confidence interval (CI) in dexamethasone-induced mice thymocytes; range 2.78-34.83 uM; format: functional, Mus musculus
Procedure, shortened: (§1)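 Thymocytes from young C57Bl/6 mice, cultured at 37 °C in 5% CO2 in RPMI 1640 with 10% FBS and penicillin/streptomycin, plated at 10⁷ cells/mL. Cells were preincubated 30 min with graded compound concentrations (DMSO stock), then given 5 μM dexamethasone for 6 h. Cells were stained 30 min with 40 nM DiOC6 and 5 μg/mL PI and read by flow cytometry; DiOC6-high/PI-low cells were scored viable. EC50 was taken from a nonlinear one-site fit, with its 95% confidence interval.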

Row | Structure (SMILES) | CI
1 | N=c1sc2ccccc2n1CC(=O)c1ccc(N2CCCC2)cc1 | 34.83 µM

tested on: not listed separately; test: Concentration for 95% confidence interval (CI) in dexamethasone-induced mice thymocytes; range 0.95-1.57 uM; format: functional, Mus musculus; procedure, shortened: as §1

Row | Structure (SMILES) | CI
2 | Cc1ccc(-c2cn3c(n2)sc2ccccc23)cc1 | 1.57 µM

tested on: not listed separately; test: Concentration for 95% confidence interval (CI) in dexamethasone-induced mice thymocytes; range 3.07-5.28 uM; format: functional, Mus musculus; procedure, shortened: as §1

Row | Structure (SMILES) | CI
3 | N=c1sc2c(n1CC(=O)c1ccc(-c3ccc4ccccc4c3)cc1)CCCC2 | 5.28 µM

organism: Mus musculus; test: Concentration required to inhibit dexamethasone-induced death of mice thymocytes; format: functional, organism-based; procedure, shortened: as §1

Row | Structure (SMILES) | EC50
4 | N=c1sc2c(n1CC(=O)c1ccccc1Cl)CCCC2 | 5.72 µM
5 | N=c1sc2c(n1CC(=O)c1ccccc1)CCCC2 | 6.06 µM
6 | c1ccc(-c2ccc(-c3cn4c(n3)sc3ccccc34)cc2)cc1 | 8.12 µM
7 | N=c1sc2ccccc2n1CC(=O)c1ccc(N2CCCC2)cc1 | 9.84 µM
8 | Cc1ccc(C(=O)Cn2c3c(sc2=N)CCCC3)cc1 | 4.16 µM
9 | N=c1sc2c(n1CC(=O)c1ccc(Cl)cc1)CCCC2 | 5.37 µM
10 | c1cc(N2CCCC2)ccc1-c1cn2c3c(sc2n1)CCCC3 | > 10 µM
11 | N=c1sc2c(n1CC(=O)c1ccc(N3CCCC3)cc1)CCCC2 | 1.31 µM
12 | N=c1sc2c(n1CC(=O)c1cccc(F)c1)CCCC2 | 9.69 µM
13 | Cc1ccc(-c2cn3c4c(sc3n2)CCCC4)cc1 | 2.01 µM
14 | Cc1ccc(-c2cn3c(n2)sc2ccccc23)cc1 | 1.22 µM
15 | N=c1sc2c(n1CC(=O)c1ccc(-c3ccccc3)cc1)CCCC2 | 2.29 µM
16 | N=c1sc2ccccc2n1CC(=O)c1ccc(-c2ccc3ccccc3c2)cc1 | > 10 µM
17 | N=c1sc2c(n1CC(=O)c1ccc(-c3ccc4ccccc4c3)cc1)CCCC2 | 4.02 µM
18 | c1ccc(-c2cn3c(n2)sc2ccccc23)cc1 | 10.2 µM
19 | c1ccc(-c2ccc(-c3cn4c5c(sc4n3)CCCC5)cc2)cc1 | 3.79 µM
20 | c1ccc2c(c1)sc1nc(-c3ccc(N4CCCC4)cc3)cn12 | 0.35 µM
21 | c1ccc2cc(-c3ccc(-c4cn5c6c(sc5n4)CCCC6)cc3)ccc2c1 | 4.77 µM
22 | c1ccc2cc(-c3ccc(-c4cn5c(n4)sc4ccccc45)cc3)ccc2c1 | 4.02 µM
23 | CCN(CC)c1ccc(C(=O)Cn2c3c(sc2=N)CCCC3)cc1 | 1.84 µM
24 | COc1ccc(C(=O)Cn2c3c(sc2=N)CCCC3)cc1 | 7.54 µM
25 | COc1ccc2c(c1)sc1nc(-c3ccc(C)cc3)cn12 | 4.44 µM
26 | N=c1sc2ccccc2n1CC(=O)c1ccc(-c2ccccc2)cc1 | 7.26 µM
27 | [N-]=[N+]=Nc1ccc(C(=O)Cn2c3c(sc2=N)CCCC3)cc1 | 5.68 µM
28 | N=c1sc2c(n1CC(=O)c1ccc(Cl)c(Cl)c1)CCCC2 | 7.28 µM
29 | Cc1ccc(C(=O)Cn2c(=N)sc3ccccc32)cc1 | > 10 µM

tested on: not listed separately; test: Concentration for 95% confidence interval (CI) in dexamethasone-induced mice thymocytes; range 4.08-13.75 uM; format: functional, Mus musculus; procedure, shortened: as §1

Row | Structure (SMILES) | CI
30 | c1ccc(-c2ccc(-c3cn4c(n3)sc3ccccc34)cc2)cc1 | 13.75 µM

tested on: not listed separately; test: Concentration for 95% confidence interval (CI) in dexamethasone-induced mice thymocytes; range 4.08-8.01 uM; format: functional, Mus musculus; procedure, shortened: as §1

Row | Structure (SMILES) | CI
31 | N=c1sc2c(n1CC(=O)c1ccccc1Cl)CCCC2 | 8.01 µM

tested on: not listed separately; test: Concentration for 95% confidence interval (CI) in dexamethasone-induced mice thymocytes; range 2.95-5.88 uM; format: functional, Mus musculus; procedure, shortened: as §1

Row | Structure (SMILES) | CI
32 | Cc1ccc(C(=O)Cn2c3c(sc2=N)CCCC3)cc1 | 5.88 µM

tested on: not listed separately; test: Concentration for 95% confidence interval (CI) in dexamethasone-induced mice thymocytes; range 3.86-13.70 uM; format: functional, Mus musculus; procedure, shortened: as §1

Row | Structure (SMILES) | CI
33 | N=c1sc2c(n1CC(=O)c1ccc(Cl)c(Cl)c1)CCCC2 | 13.7 µM

tested on: not listed separately; test: Concentration for 95% confidence interval (CI) in dexamethasone-induced mice thymocytes; range 0.11-1.08 uM; format: functional, Mus musculus; procedure, shortened: as §1

Row | Structure (SMILES) | CI
34 | c1ccc2c(c1)sc1nc(-c3ccc(N4CCCC4)cc3)cn12 | 1.08 µM

tested on: not listed separately; test: Concentration for 95% confidence interval (CI) in dexamethasone-induced mice thymocytes; range 4.64-7.91 uM; format: functional, Mus musculus; procedure, shortened: as §1

Row | Structure (SMILES) | CI
35 | N=c1sc2c(n1CC(=O)c1ccccc1)CCCC2 | 7.91 µM

tested on: not listed separately; test: Concentration for 95% confidence interval (CI) in dexamethasone-induced mice thymocytes; range 2.78-5.16 uM; format: functional, Mus musculus; procedure, shortened: as §1

Row | Structure (SMILES) | CI
36 | c1ccc(-c2ccc(-c3cn4c5c(sc4n3)CCCC5)cc2)cc1 | 5.16 µM

tested on: not listed separately; test: Concentration for 95% confidence interval (CI) in dexamethasone-induced mice thymocytes; range 2.86-6.89 uM; format: functional, Mus musculus; procedure, shortened: as §1

Row | Structure (SMILES) | CI
37 | COc1ccc2c(c1)sc1nc(-c3ccc(C)cc3)cn12 | 6.89 µM

tested on: not listed separately; test: Concentration for 95% confidence interval (CI) in dexamethasone-induced mice thymocytes; range 3.45-4.69 uM; format: functional, Mus musculus; procedure, shortened: as §1

Row | Structure (SMILES) | CI
38 | c1ccc2cc(-c3ccc(-c4cn5c(n4)sc4ccccc45)cc3)ccc2c1 | 4.69 µM

tested on: not listed separately; test: Concentration for 95% confidence interval (CI) in dexamethasone-induced mice thymocytes; range 0.94-1.82 uM; format: functional, Mus musculus; procedure, shortened: as §1

Row | Structure (SMILES) | CI
39 | N=c1sc2c(n1CC(=O)c1ccc(N3CCCC3)cc1)CCCC2 | 1.82 µM

tested on: not listed separately; test: Concentration for 95% confidence interval (CI) in dexamethasone-induced mice thymocytes; range 3.95-5.75 uM; format: functional, Mus musculus; procedure, shortened: as §1

Row | Structure (SMILES) | CI
40 | c1ccc2cc(-c3ccc(-c4cn5c6c(sc5n4)CCCC6)cc3)ccc2c1 | 5.75 µM

tested on: not listed separately; test: Concentration for 95% confidence interval (CI) in dexamethasone-induced mice thymocytes; range 3.26-8.82 uM; format: functional, Mus musculus; procedure, shortened: as §1

Row | Structure (SMILES) | CI
41 | N=c1sc2c(n1CC(=O)c1ccc(Cl)cc1)CCCC2 | 8.82 µM

tested on: not listed separately; test: Concentration for 95% confidence interval (CI) in dexamethasone-induced mice thymocytes; range 1.51-2.24 uM; format: functional, Mus musculus; procedure, shortened: as §1

Row | Structure (SMILES) | CI
42 | CCN(CC)c1ccc(C(=O)Cn2c3c(sc2=N)CCCC3)cc1 | 2.24 µM

tested on: not listed separately; test: Concentration for 95% confidence interval (CI) in dexamethasone-induced mice thymocytes; range 1.76-2.98 uM; format: functional, Mus musculus; procedure, shortened: as §1

Row | Structure (SMILES) | CI
43 | N=c1sc2c(n1CC(=O)c1ccc(-c3ccccc3)cc1)CCCC2 | 2.98 µM

tested on: not listed separately; test: Concentration for 95% confidence interval (CI) in dexamethasone-induced mice thymocytes; range 4.61-7.00 uM; format: functional, Mus musculus; procedure, shortened: as §1

Row | Structure (SMILES) | CI
44 | [N-]=[N+]=Nc1ccc(C(=O)Cn2c3c(sc2=N)CCCC3)cc1 | 7 µM

tested on: not listed separately; test: Concentration for 95% confidence interval (CI) in dexamethasone-induced mice thymocytes; range 8.49-12.32 uM; format: functional, Mus musculus; procedure, shortened: as §1

Row | Structure (SMILES) | CI
45 | c1ccc(-c2cn3c(n2)sc2ccccc23)cc1 | 12.32 µM

tested on: not listed separately; test: Concentration for 95% confidence interval (CI) in dexamethasone-induced mice thymocytes; range 6.02-8.76 uM; format: functional, Mus musculus; procedure, shortened: as §1

Row | Structure (SMILES) | CI
46 | N=c1sc2ccccc2n1CC(=O)c1ccc(-c2ccccc2)cc1 | 8.76 µM

tested on: not listed separately; test: Concentration for 95% confidence interval (CI) in dexamethasone-induced mice thymocytes; range 1.45-2.80 uM; format: functional, Mus musculus; procedure, shortened: as §1

Row | Structure (SMILES) | CI
47 | Cc1ccc(-c2cn3c4c(sc3n2)CCCC4)cc1 | 2.8 µM

organism: Mus musculus; test: Average percent survival of C57Bl/6 mice thymocytes from Dexamethasone (5 uM) induced apoptosis at 10 uM

Row | Structure (SMILES) | Survival
48 | N=c1sc2c(n1CC(=O)c1ccccc1Cl)CCCC2 | 65%
49 | Fc1cccc(-c2cn3c4c(sc3n2)CCCC4)c1 | 34%
50 | C#CCn1c(=N)sc2ccccc21 | 23%
51 | Clc1ccc(-c2cn3c4c(sc3n2)CCCC4)cc1 | 35%
52 | N=c1sc2c(n1CC(=O)c1ccccc1)CCCC2 | 59%
53 | c1ccc(-c2ccc(-c3cn4c(n3)sc3ccccc34)cc2)cc1 | 59%
54 | N=c1sc2ccccc2n1CC(=O)c1ccc(N2CCCC2)cc1 | 64%
55 | Cc1ccc(C(=O)Cn2c3c(sc2=N)CCCC3)cc1 | 72%
56 | Cc1ccc(-c2nc3sc4ccccc4n3c2Br)cc1 | 24%
57 | Cc1ccc(S(=O)(=O)Nc2nc3ccccc3s2)cc1 | 26%
58 | N=c1sc2c(n1CC(=O)c1ccc(Cl)cc1)CCCC2 | 59%
59 | c1ccc(-c2cn3c4c(sc3n2)CCCC4)cc1 | 19%
60 | Cc1ccc(-c2cn3c(n2)nc(O)c2ccccc23)cc1 | 28%
61 | Oc1ccc(-c2cn3c4c(sc3n2)CCCC4)cc1 | 21%
62 | c1cc(N2CCCC2)ccc1-c1cn2c3c(sc2n1)CCCC3 | 50%
63 | CSC(=N)NC(=O)c1ccccc1NCC(=O)c1ccc(C)cc1 | 31%
64 | Cc1ccc(-c2nc3sc4c(n3c2Br)CCCC4)cc1 | 27%
65 | N=c1sc2c(n1CC(=O)c1ccc(N3CCCC3)cc1)CCCC2 | 77%
66 | c1ccc(-c2cnc3sc4ccccc4n23)cc1 | 15%
67 | Cc1ccc(-c2cn3c(n2)nc(Cl)c2ccccc23)cc1 | 46%
68 | N#Cc1ccc(C(=O)Cn2c3c(sc2=N)CCCC3)cc1 | 40%

Row | Structure (SMILES) | Survival
69 | Cc1ccc(-c2cn3c(n2)sc2cc(N)ccc23)cc1 | 27%
70 | Cc1ccc(C(=O)Cn2ccsc2=N)cc1 | 27%
71 | N=c1sc2c(n1CC(=O)c1ccc([N+](=O)[O-])cc1)CCCC2 | 21%
72 | N=c1sc2c(n1CC(=O)c1cccc(F)c1)CCCC2 | 54%
73 | Cc1ccc(-c2cn3c4c(sc3n2)CCCC4)cc1 | 54%
74 | Cc1ccc(-c2cn3c(n2)sc2ccccc23)cc1 | 73%
75 | N=c1sc2c(n1CC(=O)c1ccc(-c3ccccc3)cc1)CCCC2 | 65%
76 | N=c1sc2ccccc2n1CC(=O)c1ccc(-c2ccc3ccccc3c2)cc1 | 62%
77 | N=c1sc2c(n1CC(=O)c1ccc(-c3ccc4ccccc4c3)cc1)CCCC2 | 58%
78 | c1ccc(-c2cn3c(n2)sc2ccccc23)cc1 | 73%
79 | c1ccc(-c2ccc(-c3cn4c5c(sc4n3)CCCC5)cc2)cc1 | 75%
80 | c1ccc2c(c1)sc1nc(-c3ccc(N4CCCC4)cc3)cn12 | 78%
81 | c1ccc2cc(-c3ccc(-c4cn5c6c(sc5n4)CCCC6)cc3)ccc2c1 | 57%
82 | c1ccc2cc(-c3ccc(-c4cn5c(n4)sc4ccccc45)cc3)ccc2c1 | 75%
83 | CCN(CC)c1ccc(C(=O)Cn2c3c(sc2=N)CCCC3)cc1 | 70%
84 | COc1ccc(C(=O)Cn2c3c(sc2=N)CCCC3)cc1 | 66%
85 | COc1ccc2c(c1)sc1nc(-c3ccc(C)cc3)cn12 | 68%
86 | N=c1sc2ccccc2n1CC(=O)c1ccc(-c2ccccc2)cc1 | 66%
87 | [N-]=[N+]=Nc1ccc(C(=O)Cn2c3c(sc2=N)CCCC3)cc1 | 56%
88 | N=c1sc2c(n1CC(=O)c1ccc(Cl)c(Cl)c1)CCCC2 | 57%
89 | Cc1ccc(C(=O)Cn2c(=N)sc3ccccc32)cc1 | 21%
